Results published in ChEMBL document CHEMBL2177098, “Synthesis and evaluation of novel ¹⁸F labeled 2-pyridinylbenzoxazole and 2-pyridinylbenzothiazole derivatives as ligands for positron emission tomography (PET) imaging of β-amyloid plaques” (J Med Chem, 2012).

Columns and labels:
[1] = system: Brain; test: Drug uptake in healthy human brain at 370 KBq/100 ul after 1 hr by autoradiographic analysis; type: ADME, tissue-based; settings: in vitro
[2] = system: Spleen; test: Drug uptake in ICR mouse spleen at 370 kBq/100 ul, iv at 30 mins by gamma-counting analysis; type: ADME, organism-based; settings: in vivo, 0.5 h
Procedure, shortened: (§1)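 Male ICR mice (5 weeks, about 20 g) got 18F tracer in saline (370 KBq per 100 μL) via tail vein; n = 5 per time point, killed at 2, 10, 30, 60 min. Organs weighed and γ-counted; percent dose per gram wet tissue from comparison with diluted injectate aliquots.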

[3] = system: Heart; test: Drug uptake in ICR mouse heart at 370 kBq/100 ul, iv at 60 mins by gamma-counting analysis; type: ADME, organism-based; settings: in vivo, 1 h; procedure, shortened: as §1
[4] = system: Brain; test: Drug uptake in ICR mouse brain at 370 kBq/100 ul, iv at 60 mins by gamma-counting analysis; type: ADME, organism-based; settings: in vivo, 1 h; procedure, shortened: as §1
[5] = system: Intestine; test: Drug uptake in ICR mouse intestine assessed per organ at 370 kBq/100 ul, iv at 30 mins by gamma-counting analysis; type: ADME, organism-based; settings: in vivo, 0.5 h
Procedure, shortened: (§2)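 Male ICR mice (5 weeks, about 20 g) got 18F tracer in saline (370 KBq per 100 μL) via tail vein; n = 5 per time point, killed at 2, 10, 30, 60 min. Organs removed and γ-counted against diluted injectate; expressed as % injected dose per organ.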

[6] = system: Blood; test: Drug uptake in ICR mouse blood at 370 kBq/100 ul, iv at 60 mins by gamma-counting analysis; type: ADME, organism-based; settings: in vivo, 1 h; procedure, shortened: as §1
[7] = system: Liver; test: Drug uptake in ICR mouse liver at 370 kBq/100 ul, iv at 10 mins by gamma-counting analysis; type: ADME, organism-based; settings: in vivo; procedure, shortened: as §1
[8] = system: Brain; test: Drug uptake in wild type C57BL6 mouse brain at 370 KBq/100 ul after 1 hr by autoradiographic analysis; type: ADME, tissue-based; settings: in vitro
Procedure, shortened: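 Paraffin brain sections from 12-month-old male control C57BL6 mice were deparaffinized through xylene and graded ethanol, then held in PBS (0.2 M, pH 7.4) for 30 min. They were incubated with the ¹⁸F tracer (370 KBq per 100 μL) for 1 h at room temperature. Sections were washed in 40% EtOH, rinsed with water for 1 min, dried, and exposed to a phosphor plate for 2 h. The same sections were then stained with thioflavin S.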

[9] = system: Lung; test: Drug uptake in ICR mouse lung at 370 kBq/100 ul, iv at 60 mins by gamma-counting analysis; type: ADME, organism-based; settings: in vivo, 1 h; procedure, shortened: as §1
[10] = system: Brain; test: Ratio of drug uptake in brain at 2 mins to drug uptake in brain at 60 mins in ICR mouse at 370 KBq/100 ul, iv; type: ADME, organism-based; settings: in vivo
Procedure, shortened: (§3)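 Normal male ICR mice (5 weeks, about 20 g) received the ¹⁸F tracer in saline (370 KBq per 100 μL) by tail-vein injection. Groups of n = 5 were killed at 2, 10, 30 and 60 min. Organs were removed, weighed and γ-counted against diluted aliquots of the injectate, giving % dose per gram. Stomach and intestine were expressed per organ. The brain ratio is 2 min/60 min uptake. Values are mean ± SD.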

[11] = system: Kidney; test: Drug uptake in ICR mouse kidney at 370 kBq/100 ul, iv at 2 mins by gamma-counting analysis; type: ADME, organism-based; settings: in vivo; procedure, shortened: as §1
[12] = system: Heart; test: Drug uptake in ICR mouse heart at 370 kBq/100 ul, iv at 30 mins by gamma-counting analysis; type: ADME, organism-based; settings: in vivo, 0.5 h; procedure, shortened: as §1
[13] = system: Heart; test: Drug uptake in ICR mouse heart at 370 kBq/100 ul, iv at 2 mins by gamma-counting analysis; type: ADME, organism-based; settings: in vivo; procedure, shortened: as §1
[14] = system: Kidney; test: Drug uptake in ICR mouse kidney at 370 kBq/100 ul, iv at 60 mins by gamma-counting analysis; type: ADME, organism-based; settings: in vivo, 1 h; procedure, shortened: as §1
[15] = system: Bone; test: Drug uptake in ICR mouse bone at 370 kBq/100 ul, iv at 10 mins by gamma-counting analysis; type: ADME, organism-based, Bone element; settings: in vivo; procedure, shortened: as §1
[16] = system: Bone; test: Drug uptake in ICR mouse bone at 370 kBq/100 ul, iv at 2 mins by gamma-counting analysis; type: ADME, organism-based, Bone element; settings: in vivo; procedure, shortened: as §1
[17] = system: Heart; test: Drug uptake in ICR mouse heart at 370 kBq/100 ul, iv at 10 mins by gamma-counting analysis; type: ADME, organism-based; settings: in vivo; procedure, shortened: as §1
[18] = system: Blood; test: Drug uptake in ICR mouse blood at 370 kBq/100 ul, iv at 10 mins by gamma-counting analysis; type: ADME, organism-based; settings: in vivo; procedure, shortened: as §1
[19] = Displacement of [125I]-IMPY from amyloid beta (1 to 42) fibrils after 2 hrs by gamma-counting analysis
Procedure, shortened: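 Competition binding with aggregated Aβ1-42 fibrils and [125I]IMPY (60000−100000 cpm/100 μL) in 0.05% BSA (1 mL total); inhibitors 10⁻⁴−10^−8.5 M in ethanol. Incubated 37 °C for 2 h, then GF/B vacuum filtration with PBS (0.02 M, pH 7.4) washes and γ counting. Three repeats; IC50 converted to Ki by Cheng−Prusoff.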

[20] = system: Blood; test: Drug uptake in ICR mouse blood at 370 kBq/100 ul, iv at 2 mins by gamma-counting analysis; type: ADME, organism-based; settings: in vivo; procedure, shortened: as §1
[21] = system: Intestine; test: Drug uptake in ICR mouse intestine assessed per organ at 370 kBq/100 ul, iv at 60 mins by gamma-counting analysis; type: ADME, organism-based; settings: in vivo, 1 h; procedure, shortened: as §2
[22] = system: Lung; test: Drug uptake in ICR mouse lung at 370 kBq/100 ul, iv at 2 mins by gamma-counting analysis; type: ADME, organism-based; settings: in vivo; procedure, shortened: as §1
[23] = system: Stomach; test: Drug uptake in ICR mouse stomach assessed per organ at 370 kBq/100 ul, iv at 10 mins by gamma-counting analysis; type: ADME, organism-based; settings: in vivo; procedure, shortened: as §2
[24] = system: Intestine; test: Drug uptake in ICR mouse intestine assessed per organ at 370 kBq/100 ul, iv at 10 mins by gamma-counting analysis; type: ADME, organism-based; settings: in vivo; procedure, shortened: as §2
[25] = system: Stomach; test: Drug uptake in ICR mouse stomach assessed per organ at 370 kBq/100 ul, iv at 30 mins by gamma-counting analysis; type: ADME, organism-based; settings: in vivo, 0.5 h; procedure, shortened: as §2
[26] = system: Kidney; test: Drug uptake in ICR mouse kidney at 370 kBq/100 ul, iv at 30 mins by gamma-counting analysis; type: ADME, organism-based; settings: in vivo, 0.5 h; procedure, shortened: as §1
[27] = system: Stomach; test: Drug uptake in ICR mouse stomach assessed per organ at 370 kBq/100 ul, iv at 2 mins by gamma-counting analysis; type: ADME, organism-based; settings: in vivo; procedure, shortened: as §2
[28] = system: Liver; test: Drug uptake in ICR mouse liver at 370 kBq/100 ul, iv at 2 mins by gamma-counting analysis; type: ADME, organism-based; settings: in vivo; procedure, shortened: as §1
[29] = system: Brain; test: Drug uptake in ICR mouse brain at 370 kBq/100 ul, iv at 2 mins by gamma-counting analysis; type: ADME, organism-based; settings: in vivo; procedure, shortened: as §1
[30] = system: Kidney; test: Drug uptake in ICR mouse kidney at 370 kBq/100 ul, iv at 10 mins by gamma-counting analysis; type: ADME, organism-based; settings: in vivo; procedure, shortened: as §1
[31] = system: Liver; test: Drug uptake in ICR mouse liver at 370 kBq/100 ul, iv at 30 mins by gamma-counting analysis; type: ADME, organism-based; settings: in vivo, 0.5 h; procedure, shortened: as §1
[32] = system: Bone; test: Drug uptake in ICR mouse bone at 370 kBq/100 ul, iv at 30 mins by gamma-counting analysis; type: ADME, organism-based, Bone element; settings: in vivo, 0.5 h; procedure, shortened: as §1
[33] = system: Intestine; test: Drug uptake in ICR mouse intestine assessed per organ at 370 kBq/100 ul, iv at 2 mins by gamma-counting analysis; type: ADME, organism-based; settings: in vivo; procedure, shortened: as §2
[34] = system: Brain; test: Drug uptake in ICR mouse brain at 370 kBq/100 ul, iv at 10 mins by gamma-counting analysis; type: ADME, organism-based; settings: in vivo; procedure, shortened: as §1
[35] = system: Lung; test: Drug uptake in ICR mouse lung at 370 kBq/100 ul, iv at 10 mins by gamma-counting analysis; type: ADME, organism-based; settings: in vivo; procedure, shortened: as §1
[36] = system: Blood; test: Drug uptake in ICR mouse blood at 370 kBq/100 ul, iv at 30 mins by gamma-counting analysis; type: ADME, organism-based; settings: in vivo, 0.5 h; procedure, shortened: as §1
[37] = n-Octanol-PBS buffer partition coefficient, log D of the compound at 1.5 MBq after 3 mins at pH 7.4; type: physicochemical
Procedure, shortened: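 The tracer was partitioned between n-octanol and PBS by vortexing for 3 min at room temperature, then centrifuged for 5 min at 3000 rpm. Samples of the octanol (50 μL) and aqueous (500 μL) layers were counted. log D is the log of the octanol/PBS counts-per-gram ratio. The octanol layer was repartitioned until values were consistent. Measured in triplicate and repeated three times.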

[38] = system: Stomach; test: Drug uptake in ICR mouse stomach assessed per organ at 370 kBq/100 ul, iv at 60 mins by gamma-counting analysis; type: ADME, organism-based; settings: in vivo, 1 h; procedure, shortened: as §3
[39] = system: Liver; test: Drug uptake in ICR mouse liver at 370 kBq/100 ul, iv at 60 mins by gamma-counting analysis; type: ADME, organism-based; settings: in vivo, 1 h; procedure, shortened: as §1
[40] = system: Spleen; test: Drug uptake in ICR mouse spleen at 370 kBq/100 ul, iv at 60 mins by gamma-counting analysis; type: ADME, organism-based; settings: in vivo, 1 h; procedure, shortened: as §1
[41] = system: Bone; test: Drug uptake in ICR mouse bone at 370 kBq/100 ul, iv at 60 mins by gamma-counting analysis; type: ADME, organism-based, Bone element; settings: in vivo, 1 h; procedure, shortened: as §1
[42] = system: Spleen; test: Drug uptake in ICR mouse spleen at 370 kBq/100 ul, iv at 10 mins by gamma-counting analysis; type: ADME, organism-based; settings: in vivo; procedure, shortened: as §1
[43] = system: Brain; test: Drug uptake in ICR mouse brain at 370 kBq/100 ul, iv at 30 mins by gamma-counting analysis; type: ADME, organism-based; settings: in vivo, 0.5 h; procedure, shortened: as §1
[44] = system: Spleen; test: Drug uptake in ICR mouse spleen at 370 kBq/100 ul, iv at 2 mins by gamma-counting analysis; type: ADME, organism-based; settings: in vivo; procedure, shortened: as §1
[45] = system: Lung; test: Drug uptake in ICR mouse lung at 370 kBq/100 ul, iv at 30 mins by gamma-counting analysis; type: ADME, organism-based; settings: in vivo, 0.5 h; procedure, shortened: as §1

## CNc1ccc(-c2nc3cc(OCCOCCOCC[18F])ccc3o2)cn1
[1]
  Drug uptake: Not Active
[2]
  Drug uptake: 2.18 % ID/g
[3]
  Drug uptake: 2.5 % ID/g
[4]
  Drug uptake: 1.78 % ID/g
[5]
  Drug uptake: 28.65 %ID
[6]
  Drug uptake: 2.74 % ID/g
[7]
  Drug uptake: 9.32 % ID/g
[8]
  Drug uptake: Not Active
[9]
  Drug uptake: 2.34 % ID/g
[10]
  Ratio: 2.28
[11]
  Drug uptake: 8.51 % ID/g
[12]
  Drug uptake: 3.16 % ID/g
[13]
  Drug uptake: 5.5 % ID/g
[14]
  Drug uptake: 2.54 % ID/g
[15]
  Drug uptake: 1.92 % ID/g
[16]
  Drug uptake: 1.75 % ID/g
[17]
  Drug uptake: 3.35 % ID/g
[18]
  Drug uptake: 3.04 % ID/g
[19]
  Ki: 0.0769 µM
[20]
  Drug uptake: 5.07 % ID/g
[21]
  Drug uptake: 25.16 %ID
[22]
  Drug uptake: 5.3 % ID/g
[23]
  Drug uptake: 12.32 %ID
[24]
  Drug uptake: 22.9 %ID
[25]
  Drug uptake: 12.93 %ID
[26]
  Drug uptake: 3.73 % ID/g
[27]
  Drug uptake: 5.08 %ID
[28]
  Drug uptake: 14.22 % ID/g
[29]
  Drug uptake: 4.05 % ID/g
[30]
  Drug uptake: 4.79 % ID/g
[31]
  Drug uptake: 6.47 % ID/g
[32]
  Drug uptake: 2.46 % ID/g
[33]
  Drug uptake: 10.81 %ID
[34]
  Drug uptake: 2.05 % ID/g
[35]
  Drug uptake: 3.15 % ID/g
[36]
  Drug uptake: 3.16 % ID/g
[37]
  logD at 0.05 h: 2.86
[38]
  Drug uptake: 12.02 %ID
[39]
  Drug uptake: 4.21 % ID/g
[40]
  Drug uptake: 1.79 % ID/g
[41]
  Drug uptake: 3.93 % ID/g
[42]
  Drug uptake: 2.64 % ID/g
[43]
  Drug uptake: 2.06 % ID/g
[44]
  Drug uptake: 4.13 % ID/g
[45]
  Drug uptake: 2.81 % ID/g
